{
  "source": "ChEMBL document CHEMBL1134791",
  "about": "“2- and 3-substituted 1,4-naphthoquinone derivatives as subversive substrates of trypanothione reductase and lipoamide dehydrogenase from Trypanosoma cruzi: synthesis and correlation between redox cycling activities and in vitro cytotoxicity” (J Med Chem, 2001)",
  "key": {"[1]": {"substrate": "CC1=C(CCC(=O)NCCCN2CCN(C)CC2)C(=O)c2ccccc2C1=O", "test": "(§1) The Michaelis-Menten constant for […] by pig heart LipDH (lipoamide dehydrogenase)", "in_short": "(§2)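 Recombinant T. cruzi LipDH (E. coli, purified) or pig heart LipDH, 0.1–2.5 µg/mL. Buffer was 50 mM potassium phosphate, 1 mM EDTA, pH 7.0, with 100 µM NADH and naphthoquinone at 10 µM–1.2 mM; all assays carried equal DMSO. Run at 31 °C, started with enzyme, NADH decrease followed at 340 nm. Km and Vmax from Lineweaver–Burk plots. At least duplicate.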"}, "[2]": {"substrate": "CC1=CC(=O)c2c(O)cccc2C1=O", "test": "as §1", "in_short": "as §2"}, "[3]": {"substrate": "CC1=CC(=O)c2ccccc2C1=O", "test": "as §1", "in_short": "as §2"}, "[4]": {"substrate": "CC1=C(CCC(=O)NCCCN2CCN(C)CC2)C(=O)c2c(O)cccc2C1=O", "test": "(§3) Vmax is the maximum velocity of the pig heart LipDH (lipoamide dehydrogenase) catalyzed NADH oxidation", "in_short": "as §2"}, "[5]": {"substrate": "CC1=C(CCC(=O)NCCCN2CCN(C)CC2)C(=O)c2ccccc2C1=O", "test": "as §3", "in_short": "as §2"}, "[6]": {"substrate": "CC1=C(CCC(=O)O)C(=O)c2c(O)cccc2C1=O", "test": "as §3", "in_short": "as §2"}, "[7]": {"substrate": "CC1=C(CCC(=O)O)C(=O)c2ccccc2C1=O", "test": "as §3", "in_short": "as §2"}, "[8]": {"substrate": "CC1=C(CCCNC(=O)OC(C)(C)C)C(=O)c2c(O)cccc2C1=O", "test": "as §3", "in_short": "as §2"}, "[9]": {"substrate": "CC1=C(CCCNC(=O)OC(C)(C)C)C(=O)c2ccccc2C1=O", "test": "as §3", "in_short": "as §2"}, "[10]": {"substrate": "CC1=CC(=O)c2c(O)cccc2C1=O", "test": "as §3", "in_short": "as §2"}, "[11]": {"substrate": "CC1=CC(=O)c2ccccc2C1=O", "test": "as §3", "in_short": "as §2"}, "[12]": {"substrate": "CC1=C(CCC(=O)NCCCN2CCN(C)CC2)C(=O)c2c(O)cccc2C1=O", "test": "The Michaelis-Menten constant for NADH oxidation by pig heart LipDH (lipoamide dehydrogenase)"}, "[13]": {"substrate": "CC1=C(CCC(=O)O)C(=O)c2c(O)cccc2C1=O", "test": "The Michaelis-Menten constant for NADH oxidation by pig heart LipDH (lipoamide dehydrogenase)"}, "[14]": {"substrate": "CC1=C(CCC(=O)O)C(=O)c2ccccc2C1=O", "test": "The Michaelis-Menten constant for NADH oxidation by pig heart LipDH (lipoamide dehydrogenase)"}, "[15]": {"substrate": "CC1=C(CCCNC(=O)OC(C)(C)C)C(=O)c2c(O)cccc2C1=O", "test": "The Michaelis-Menten constant for NADH oxidation by pig heart LipDH (lipoamide dehydrogenase)"}, "[16]": {"substrate": "CC1=C(CCCNC(=O)OC(C)(C)C)C(=O)c2ccccc2C1=O", "test": "The Michaelis-Menten constant for NADH oxidation by pig heart LipDH (lipoamide dehydrogenase)"}},
  "data": [
    {"protein": "Dihydrolipoyl dehydrogenase, mitochondrial (Sus scrofa), P09623 (protein) MQSWSRVYCTLAKRGHFNRIAHGLQGVSAVPLRTYADQPIDADVTVIGSGPGGYVAAIKAAQLGFKTVCIEKNETLGGTCLNVGCIPSKALLNNSHYYHMAHGKDFASRGIEMSEVRLNLEKMMEQKSNAVKALTGGIAHLFKQNKVVRVNGYGKITGKNQVTATKADGSTEVINTKNILIATGSEVTPFPGITIDEDTVVSSTGALSLKKVPEKMVVIGAGVIGVELGSVWQRLGADVTAVELLGHVGGIGIDMEVSKNFQRILQKQGFKFKLNTKVIGATKKSDGNIDVSIEAASGGKAEVITCDVLLVCIGRRPFTQNLGLEELGIELDPRGRIPVNTRFQTKIPNIYAIGDVVAGPMLAHKAEDEGIICVEGMAGGAVHIDYNCVPSVIYTHPEVAWVGKSEEQLKEEGIEYKVGKFPFAANSRAKTNADTDGMVKILGQKSTDRVLGAHIIGPGAGEMINEAALALEYGASCEDIARVCHAHPTLSEAFREANLAASFGKAINF", "values": [
      {"measurement": "Km", "setting": "[1]", "result": 110, "unit": "µM"},
      {"measurement": "Km", "setting": "[2]", "result": 74, "unit": "µM"},
      {"measurement": "Km", "setting": "[3]", "result": 72, "unit": "µM"},
      {"measurement": "Vmax", "setting": "[4]", "result": 1.09, "unit": "µM/min/mg"},
      {"measurement": "Vmax", "setting": "[5]", "result": 3.46, "unit": "µM/min/mg"},
      {"measurement": "Vmax", "setting": "[6]", "result": 2.2, "unit": "µM/min/mg"},
      {"measurement": "Vmax", "setting": "[7]", "result": 1.52, "unit": "µM/min/mg"},
      {"measurement": "Vmax", "setting": "[8]", "result": 1.66, "unit": "µM/min/mg"},
      {"measurement": "Vmax", "setting": "[9]", "result": 1.03, "unit": "µM/min/mg"},
      {"measurement": "Vmax", "setting": "[10]", "result": 25.3, "unit": "µM/min/mg"},
      {"measurement": "Vmax", "setting": "[11]", "result": 11.5, "unit": "µM/min/mg"},
      {"measurement": "Km", "setting": "[12]", "result": 15, "unit": "µM"},
      {"measurement": "Km", "setting": "[13]", "result": 75, "unit": "µM"},
      {"measurement": "Km", "setting": "[14]", "result": 40, "unit": "µM"},
      {"measurement": "Km", "setting": "[15]", "result": 40, "unit": "µM"},
      {"measurement": "Km", "setting": "[16]", "result": 25, "unit": "µM"}
    ]}
  ]
}
